Columns and labels:
Pseudomonas aeruginosa [1] = experiment: Antimicrobial activity against Pseudomonas aeruginosa K799/61 assessed as inhibition zone at 37 degC for 24 hrs by agar diffusion method; assay type: functional
Outline: (§1)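 Each solution at 2.0 mM in DMSO:MeOH (1:9), 50 μL filled into 9 mm agar wells (Standard I Nutrient or Mueller Hinton II Agar). Incubation at 37 °C for 24 h. Inhibition zone diameter measured in mm; a partially clear zone or colonies inside the zone noted as p.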

Bacillus subtilis [2] = experiment: Antimicrobial activity against Bacillus subtilis ATCC 6633 assessed as inhibition zone at 37 degC for 24 hrs by agar diffusion method; assay type: functional
Outline: (§2)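 Well diffusion: 50 μL of a 1.0 mM solution in DMSO:MeOH (1:9) filled into 9 mm wells cut in Standard I Nutrient Agar or Mueller Hinton II Agar. Plates incubated at 37 °C for 24 h, then growth inhibition zone read in mm. Partially clear zones, or colonies within the zone, recorded as p.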

Staphylococcus aureus [3] = experiment: Antimicrobial activity against Staphylococcus aureus Efs1 assessed as inhibition zone at 37 degC for 24 hrs by agar diffusion method; assay type: functional; outline: as §1
Staphylococcus aureus [4] = experiment: Antimicrobial activity against Staphylococcus aureus Efs4 assessed as inhibition zone at 37 degC for 24 hrs by agar diffusion method; assay type: functional; outline: as §1
Staphylococcus aureus [5] = experiment: Antimicrobial activity against Staphylococcus aureus Efs4 assessed as partially clear inhibition zone at 37 degC for 24 hrs by agar diffusion method; assay type: functional
Outline: (§3)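 Agar well diffusion. Each 9 mm well in nutrient or Mueller Hinton II agar received 50 μL of a 2.0 mM solution in DMSO:MeOH (1:9). Plates were incubated at 37 °C for 24 h. The inhibition zone diameter was read in mm, including the 9 mm well. A "p" marks a partially clear zone or colonies inside the zone.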

Enterococcus faecalis [6] = experiment: Antimicrobial activity against vancomycin-resistant Enterococcus faecalis 1528 assessed as inhibition zone at 37 degC for 24 hrs by agar diffusion method; assay type: functional; outline: as §3
Pseudomonas aeruginosa [7] = experiment: Antimicrobial activity against Pseudomonas aeruginosa K799/WT assessed as faint inhibition zone at 37 degC for 24 hrs by agar diffusion method; assay type: functional; outline: as §1
Staphylococcus aureus [8] = experiment: Antimicrobial activity against methicillin-resistant Staphylococcus aureus 134/93 assessed as inhibition zone at 37 degC for 24 hrs by agar diffusion method; assay type: functional; outline: as §3
Escherichia coli [9] = experiment: Antimicrobial activity against Escherichia coli SG458 assessed as partially clear inhibition zone at 37 degC for 24 hrs by agar diffusion method; assay type: functional
Outline: (§4)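 Agar well diffusion. Each 9 mm well in nutrient or Mueller Hinton II agar received 50 μL of a 1.0 mM solution in DMSO:MeOH (1:9). Plates were incubated at 37 °C for 24 h. The inhibition zone diameter was read in mm, including the well. A "p" marks a partially clear zone or colonies inside the zone.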

Pseudomonas aeruginosa [10] = experiment: Antimicrobial activity against Pseudomonas aeruginosa K799/WT assessed as partially clear inhibition zone at 37 degC for 24 hrs by agar diffusion method; assay type: functional; outline: as §3
Pseudomonas aeruginosa [11] = experiment: Antimicrobial activity against Pseudomonas aeruginosa K799/61 assessed as faint inhibition zone at 37 degC for 24 hrs by agar diffusion method; assay type: functional; outline: as §3
Micrococcus luteus [12] = experiment: Antimicrobial activity against Micrococcus luteus ATCC 10240 assessed as inhibition zone at 37 degC for 24 hrs by agar diffusion method; assay type: functional; outline: as §2
Mycolicibacterium vaccae [13] = experiment: Antimicrobial activity against Mycobacterium vaccae IMET assessed as inhibition zone at 37 degC for 24 hrs by agar diffusion method; assay type: functional; outline: as §2
Micrococcus luteus [14] = experiment: Antimicrobial activity against Micrococcus luteus ATCC 10240 assessed as unclear inhibition zone at 37 degC for 24 hrs by agar diffusion method; assay type: functional; outline: as §4
Staphylococcus aureus [15] = experiment: Antimicrobial activity against Staphylococcus aureus SG511 assessed as inhibition zone at 37 degC for 24 hrs by agar diffusion method; assay type: functional; outline: as §2
Staphylococcus aureus [16] = experiment: Antimicrobial activity against Staphylococcus aureus Efs1 assessed as partially clear inhibition zone at 37 degC for 24 hrs by agar diffusion method; assay type: functional; outline: as §3
Bacillus subtilis [17] = experiment: Antimicrobial activity against Bacillus subtilis ATCC 6633 assessed as partially clear inhibition zone at 37 degC for 24 hrs by agar diffusion method; assay type: functional; outline: as §2
Micrococcus luteus [18] = experiment: Antimicrobial activity against Micrococcus luteus ATCC 10240 assessed as partially clear inhibition zone at 37 degC for 24 hrs by agar diffusion method; assay type: functional; outline: as §4
Escherichia coli [19] = experiment: Antimicrobial activity against Escherichia coli SG458 assessed as inhibition zone at 37 degC for 24 hrs by agar diffusion method; assay type: functional; outline: as §2
Pseudomonas aeruginosa [20] = experiment: Antimicrobial activity against Pseudomonas aeruginosa K799/61 assessed as partially clear inhibition zone at 37 degC for 24 hrs by agar diffusion method; assay type: functional; outline: as §3
Pseudomonas aeruginosa [21] = experiment: Antimicrobial activity against Pseudomonas aeruginosa K799/WT assessed as inhibition zone at 37 degC for 24 hrs by agar diffusion method; assay type: functional; outline: as §1
Pseudomonas aeruginosa [22] = experiment: Antimicrobial activity against Pseudomonas aeruginosa K799/WT assessed as inhibition zone at 5 ug/ml at 37 degC for 24 hrs by agar diffusion method; conditions: read-out: IZ
Enterococcus faecalis [23] = experiment: microbe, parasite or virus in culture; conditions: Enterococcus faecalis, 1528, 24 h, read-out: IZ
Escherichia coli [24] = experiment: Antimicrobial activity against Escherichia coli SG458 assessed as inhibition zone at 5 ug/ml at 37 degC for 24 hrs by agar diffusion method; conditions: SG458, 24 h, read-out: IZ
Staphylococcus aureus [25] = experiment: Antimicrobial activity against Staphylococcus aureus Efs4 assessed as inhibition zone at 5 ug/ml at 37 degC for 24 hrs by agar diffusion method; conditions: Efs4, 24 h, read-out: IZ
Staphylococcus aureus [26] = experiment: Antimicrobial activity against Staphylococcus aureus Efs1 assessed as inhibition zone at 5 ug/ml at 37 degC for 24 hrs by agar diffusion method; conditions: Efs1, 24 h, read-out: IZ
Bacillus subtilis [27] = experiment: microbe, parasite or virus in culture; conditions: ATCC 6633, 24 h, read-out: IZ
Micrococcus luteus [28] = experiment: Antimicrobial activity against Micrococcus luteus ATCC 10240 assessed as inhibition zone at 5 ug/ml at 37 degC for 24 hrs by agar diffusion method; assay type: functional; conditions: ATCC 10240, 24 h, read-out: IZ
Outline: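 Agar well diffusion with the control antibiotic dissolved in water at 5 μg/mL. 50 μL was placed in each 9 mm well in nutrient or Mueller Hinton II agar. Plates were incubated at 37 °C for 24 h, and the inhibition zone diameter was read in mm, including the well.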

Staphylococcus aureus [29] = experiment: Antimicrobial activity against Staphylococcus aureus SG511 assessed as inhibition zone at 5 ug/ml at 37 degC for 24 hrs by agar diffusion method; conditions: SG511, 24 h, read-out: IZ
Pseudomonas aeruginosa [30] = experiment: Antimicrobial activity against Pseudomonas aeruginosa K799/61 assessed as inhibition zone at 5 ug/ml at 37 degC for 24 hrs by agar diffusion method; conditions: K799/61, 24 h, read-out: IZ
Staphylococcus aureus [31] = experiment: microbe, parasite or virus in culture; conditions: 134/93, 24 h, read-out: IZ
Mycolicibacterium vaccae [32] = experiment: Antimicrobial activity against Mycobacterium vaccae IMET assessed as inhibition zone at 5 ug/ml at 37 degC for 24 hrs by agar diffusion method; assay type: functional; conditions: read-out: IZ
Outline: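 Ciprofloxacin dissolved in water at 5 μg/mL and filled into 9 mm wells in nutrient or Mueller Hinton II agar. Plates held at 37 °C for 24 h, after which the growth inhibition zone was read in mm.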

Structure (SMILES) | inhibition zone (IZ) (Pseudomonas aeruginosa [1]) [mm] | inhibition zone (IZ) (Bacillus subtilis [2]) [mm] | inhibition zone (IZ) (Staphylococcus aureus [3]) [mm] | inhibition zone (IZ) (Staphylococcus aureus [4]) [mm] | inhibition zone (IZ) (Staphylococcus aureus [5]) [mm] | inhibition zone (IZ) (Enterococcus faecalis [6]) [mm] | inhibition zone (IZ) (Pseudomonas aeruginosa [7]) [mm] | inhibition zone (IZ) (Staphylococcus aureus [8]) [mm] | inhibition zone (IZ) (Escherichia coli [9]) [mm] | inhibition zone (IZ) (Pseudomonas aeruginosa [11]) [mm] | inhibition zone (IZ) (Micrococcus luteus [12]) [mm] | inhibition zone (IZ) (Mycolicibacterium vaccae [13]) [mm] | inhibition zone (IZ) (Micrococcus luteus [14]) [mm] | inhibition zone (IZ) (Staphylococcus aureus [15]) [mm] | inhibition zone (IZ) (Bacillus subtilis [17]) [mm] | inhibition zone (IZ) (Escherichia coli [19]) [mm] | further results
CC(=O)NC[C@H]1CN(c2ccc(N3CCNCC3)c(F)c2)C(=O)O1 | 20 | 26 | 31 | 14 | 18 | 25 | 18 | 25 | 14 | 30 | 23 | 35 | 30 | 18 |  |  | inhibition zone (IZ) (Pseudomonas aeruginosa [10]): 11 mm; inhibition zone (IZ) (Staphylococcus aureus [16]): 35 mm
CC(=O)OC[C@H]1CN(c2ccc(N3CCNCC3)c(F)c2)C(=O)O1 | 16 | 24 | 31 | 19 | 23 | 25 | 15 | 29 | 13 | 26 |  | 42 | 40 | 21 | 26 |  | inhibition zone (IZ) (Micrococcus luteus [18]): 31 mm
CC(=O)NC[C@H]1CN(c2ccc(N3CCOCC3)c(F)c2)C(=O)O1 [LINEZOLID] |  | 33 | 34 | 35 | 39 | 34 |  | 42 | 28 |  | 38 | 52 | 45 | 35 | 37 | 23 | inhibition zone (IZ) (Pseudomonas aeruginosa [20]): 10 mm; inhibition zone (IZ) (Pseudomonas aeruginosa [21]): 0 mm; inhibition zone (IZ) (Staphylococcus aureus [16]): 39 mm
CC(=O)NC[C@H]1CN(c2ccc(N3CCN(C(=O)OCC4=C(C(=O)O)N5C(=O)[C@@H](NC(=O)Cc6ccccc6)[C@H]5SC4)CC3)c(F)c2)C(=O)O1 | 24 | 42 | 40 | 30 |  | 23 | 20 | 17 |  | 33 | 38 | 30 |  | 34 | 45 | 33 | inhibition zone (IZ) (Micrococcus luteus [18]): 42 mm; inhibition zone (IZ) (Pseudomonas aeruginosa [10]): 15 mm
CC(=O)OC[C@H]1CN(c2ccc(N3CCN(C(=O)OCC4=C(C(=O)O)N5C(=O)[C@@H](NC(=O)Cc6ccccc6)[C@H]5SC4)CC3)c(F)c2)C(=O)O1 | 22 | 43 | 40 | 31 |  | 26 | 17 | 27 |  |  | 42 | 44 |  | 36 | 47 | 33 | inhibition zone (IZ) (Pseudomonas aeruginosa [20]): 31 mm
O=C(O)c1cn(C2CC2)c2cc(N3CCNCC3)c(F)cc2c1=O [CIPROFLOXACIN] |  |  |  |  |  |  |  |  |  |  |  |  |  |  |  |  | zone of inhibition at 5 µg/mL (Pseudomonas aeruginosa [22]): 29 mm; zone of inhibition at 5 µg/mL (Enterococcus faecalis [23]): 15 mm; zone of inhibition at 5 µg/mL (Escherichia coli [24]): 34 mm; zone of inhibition at 5 µg/mL (Staphylococcus aureus [25]): 0 mm; zone of inhibition at 5 µg/mL (Staphylococcus aureus [26]): 0 mm; zone of inhibition at 5 µg/mL (Bacillus subtilis [27]): 31 mm; zone of inhibition at 5 µg/mL (Micrococcus luteus [28]): 0 mm; zone of inhibition at 5 µg/mL (Staphylococcus aureus [29]): 18 mm; zone of inhibition at 5 µg/mL (Pseudomonas aeruginosa [30]): 35 mm; zone of inhibition at 5 µg/mL (Staphylococcus aureus [31]): 0 mm; zone of inhibition at 5 µg/mL (Mycolicibacterium vaccae [32]): 23 mm
CC(=O)OCC1=C(C(=O)O)N2C(=O)[C@@H](NC(=O)Cc3ccccc3)[C@H]2SC1 [CEFALORAM] | 23 | 46 | 43 | 35 |  | 23 | 11 | 13 |  |  | 38 | 0 | 44 | 39 | 52 | 35 | 

From ChEMBL document CHEMBL3217698, “Syntheses and biological evaluation of new cephalosporin-oxazolidinone conjugates” (2010)
